Env fusion inh = inhibitors of HIV Env-mediated cell fusion; inhibition, % at 12.3 µM; HeLa-JRFL Env/CEM21 cell fusion, luciferase; actives 1.1% (n = 360,000); AID 651610;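 active = mean replicate inhibition score of at least 50 and every replicate individually at or above 50; inconclusive = only one of the two criteria met; inactive = mean below 50 and not all replicates reaching 50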;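 note: 0% = plate neutral controls and 100% = maraviroc near 300 nM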
FGF22 binding-1 = shifts melting point of recombinant human FGF22; recombinant FGF22 thermal shift, SYPRO orange fluorescence; percent of sucrose octasulfate shift, DMSO zero; activity (Tm shift, normalised), % at 9.99 µM; Q9HCT0; actives 1.5% (n = 340,000); AID 651658;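 active = mean Tm shift, scaled 0 neutral to 100 positive control, at about 1.3% or above, every replicate too, limit read from the data; inconclusive = no clear call, values can overlap the other calls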
Target sequence (Q9HCT0 whole entry, looked up): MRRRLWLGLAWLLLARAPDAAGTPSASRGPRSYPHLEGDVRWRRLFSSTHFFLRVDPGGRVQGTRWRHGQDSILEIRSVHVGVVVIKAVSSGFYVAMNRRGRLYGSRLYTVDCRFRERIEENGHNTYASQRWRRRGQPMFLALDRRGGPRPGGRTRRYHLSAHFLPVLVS
EWS-Fli inh = inhibitors of EWS/Fli oncoprotein transcriptional activity; AID 651661; inhibition, % at 12.6 µM; A673 NR0B1-luciferase reporter, viability-normalised; actives 0.67% (n = 350,000);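 active = mean inhibition of at least 50% after viability correction, with every replicate also passing that limit; inconclusive = mean reaches 50% but only one of two replicates passes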;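 note: firefly luciferase signal divided by Alamar Blue viability fluorescence both relative to DMSO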
FN deposit inh = fibronectin deposition inhibition | actives 0.086% (n = 350,000) | inhibition, % at 12.6 µM | AH1F fibroblasts, Alexa488-fibronectin deposition fluorescence, overnight;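 active = mean inhibition across replicates of 30% or more, regardless of how many single replicates reach that level; inconclusive = mean under 30% yet at least half of replicates reach 30%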;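 note: positive control wells lacked labelled fibronectin entirely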
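material = AH1F fibroblast monolayer depositing Alexa488-labelled fibronectin into matrix | amount = 10000 AH1F cells/well | buffer or medium = DMEM plus 2% serum, read in PBS | incubation = 1 h cell adhesion before compound, then overnight fibronectin incubation | detection = fluorescence at 485 nm excitation, 525 nm emission | evaluation = percent inhibition as loss of matrix-bound fibronectin fluorescence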
PGC1a acetyl inh = lowers PGC1a acetylation signal in U2OS cells; AlphaScreen anti-acetyl-lysine; with virally co-expressed GCN5 acetyltransferase; inhibition, % at 15.6 µM; actives 0.17% (n = 350,000);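 active = every replicate shows inhibition of at least 40%; inconclusive = mean inhibition at least 40% but some replicate below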;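 note: 0% = neutral control wells and 100% = positive control wells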
PAX8 inh HTS = inhibitors of PAX8 transcriptional activity in RMG-I cells; RMG-I TPO-luciferase reporter, SteadyGlo, 24 h; inhibition, % at 12.6 µM; actives 1.2% (n = 360,000); AID 652154;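 active = mean replicate inhibition at least 60% with every replicate also reaching 60%; inconclusive = only one of the two criteria is met; inactive = mean below 60% and not all replicates reaching 60%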;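 note: luciferase light reporting Pax8 driven TPO promoter activity; plate controls were median of neutral control wells for no effect and mitoxantrone controls for full effect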
FGF22 binding-2 = binds human FGF22 shifting its melting temperature; recombinant FGF22 thermal shift, SYPRO orange fluorescence; shares compounds with FGF22 binding-1; actives 2% (n = 1,000); thermal shift activity, °C (ΔTm) at 38 µM;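 active = fitted rise in melting shift crosses a set limit at or below the top valid dose tested; inconclusive = flat fit at mid-level activity, or a poor quality fit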
FGF22 TSA DP = binds human FGF22 shifting its melting temperature; Tm shift (activity), % at 38 µM; Thermal shift assay, SYPRO orange, melting temperature shift; 50 tested, under 10 active; shares compounds with FGF22 binding-1;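 active = compounds whose fitted dose curve of melting temperature shift rises past a set threshold within the tested doses; inconclusive = flat curve at moderate activity, or poor curve fit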
SYPRO no-protein = compound-only SYPRO artifact for FGF22 binders; shares compounds with FGF22 binding-1; compound-only SYPRO orange thermal shift counter-screen, no protein; AC50, µM (titrated, usually from 38 µM); actives 2% (n = 1,000);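 active = rising signal whose fitted curve reaches the 0.54 level within the top valid dose, showing a melting point, actives reach about 13 µM in these data; inactive = the rest, including activity in the opposite direction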; note: value is where the raw curve crosses a fixed level and not half-maximal
The depositor's hits bear a star; i = inactive; ? = inconclusive; . = not tested or not shown; ! = not confirmed by another sample; [ ] = dose if it differs, or a comment. An excerpt weighted towards active compounds, which were near 3.1% of everything screened.

SMILES	Env fusion inh	FGF22 binding-1	EWS-Fli inh	FN deposit inh	PGC1a acetyl inh	PAX8 inh HTS	FGF22 binding-2	SYPRO no-protein	others
Cc1ccccc1C(=O)Nc1nnc(S(=O)(=O)N2CCCCC2)s1	-201	17*	-2	-2	.	2	0.005	i
O=C(NNC(=O)c1ccccc1F)c1ccc(NS(=O)(=O)c2ccc(F)cc2)cc1	-1	1.8*	-5	-7	.	-34	0.07	i
COc1ccc(NC(=O)N(C)C[C@H]2OCCCC[C@H](C)Oc3ccc(NS(=O)(=O)c4ccc(F)cc4)cc3C(=O)N([C@@H](C)CO)C[C@@H]2C)cc1	3[16.7 µM]	0	12	.	9	15	.	.
COc1cccc(C#Cc2ccc([C@H]3[C@@H](CO)N4C(=O)CN(C(=O)c5ccccc5)C[C@@H]34)cc2)c1	.	1.4*	4	.	-21	3	0.001[42 µM]	i
O=C(NCCc1c[nH]c2ccccc12)c1ccc(Cl)cc1	-78	2.4*	-93	4	-5	-147	-0.006	i	FGF22 TSA DP=0
Cc1noc(C)c1NC(=O)Nc1ccc2c(c1)CC(=O)N([C@@H](C)CO)C[C@@H](C)[C@@H](CN(C)S(=O)(=O)c1ccc(F)cc1)O2	-16[16.7 µM]	0	-1	.	6	-33	.	.
CCCC#Cc1ccc([C@@H]2[C@@H](CO)N(S(=O)(=O)c3cccc(F)c3)[C@H]2C#N)cc1	6[16.7 µM]	0	15	-10	4	51	.	.
O=C(Nc1cccc(C(F)(F)F)c1)c1cccc(NS(=O)(=O)c2ccc(O)c(C(=O)O)c2)c1	9	1.7*	10	4	7	-7	0.37	i
COc1ccccc1C(=O)Nc1ccc2c(c1)nc(CCNC(C)=O)n2C	-11	.	.	-9	8	.	.	.
CN1C(=O)c2cc(NC(=O)c3ccccc3Cl)ccc2OC[C@@H]2O[C@@H](CC(=O)NCC(F)(F)F)CC[C@H]21	3[16.7 µM]	36*	2	.	.	-39	0.1	i
CCCC#Cc1cnc2c(c1)C(=O)N([C@H](C)CO)C[C@@H](C)[C@@H](CN(C)Cc1ccc(C(=O)O)cc1)O2	3[16.7 µM]	0	-11	-7	1	.	.	.
Cc1ccc(NC(=O)CSc2nc3ccccc3c(=O)n2CCCC(=O)NCCCN2CCOCC2)cc1C	8	0	2	8	-25	26	.	.
CNC(=O)C[C@H]1CC[C@@H]2[C@H](COc3ccc(NC(=O)c4ccccc4OC)cc3C(=O)N2C)O1	19[16.7 µM]	2.6*	-13	-16	4	-18	-0.021	i
Cc1ccc(N2C(=O)CS/C2=C(\C(Cl)=C(Cl)Cl)[N+](=O)[O-])cc1	.	0	0	.	12	.	.	.
COc1cc(CN2CC3(CN(C(=O)c4cccnc4)C3)c3c([nH]c4cc(OC)ccc34)[C@@H]2CO)cc(OC)c1	.	0	3	.	-5	.	.	.
O=C(c1ccccc1)N1CC[C@@H]2[C@@H](CO)Nc3ccc(-c4ccccc4F)cc3[C@@H]21	.	-1	-1	11	0	22	.	.
Oc1ccc(/C=N/N=C/c2ccc(O)c(O)c2)cc1O	-4	1.5*	35	-2	-12	25	0.23	10µM*
COc1cc(/C=C2/S/C(=N/S(=O)(=O)Cc3ccccc3)NC2=O)c([N+](=O)[O-])cc1OC	3	1.9*	-5	-8	7	-16	0.11	i
CCOC(=O)C1CCC(CNCc2ccccc2C)CC1 (stereo unspecified)	?	1.6*	-5	7	21	-1	0.054	i
O=C(c1ccc2c(c1)OCO2)N1CC(=O)N2[C@H](C1)[C@H](c1ccc(C#CCC3CCCC3)cc1)[C@@H]2CO	.	2.3*	7	.	-7	50	0.049	i
CCOCCCNC(=O)Cc1ccc(F)cc1	-49	0	8	0	.	-17	.	.
C[C@H]1CN([C@@H](C)CO)C(=O)c2cccc(NC(=O)c3ccc(-c4nccs4)cc3)c2O[C@H]1CN(C)C(=O)Nc1ccccc1	-3[16.7 µM]	0	2	.	-7	.	.	.
CC(=O)N(C)C[C@H]1Oc2ncc(C#C[C@H](C)O)cc2C(=O)N([C@@H](C)CO)C[C@@H]1C	3[16.7 µM]	3.6*	-4	-1	-5	.	-0.13	i
C[C@@H]1CCCCO[C@@H](CN(C)Cc2ccncc2)[C@@H](C)CN([C@@H](C)CO)C(=O)c2cc(NS(=O)(=O)c3ccccc3)ccc2O1	-12[16.7 µM]	0	-3	-5	-2	-1	.	.
CCNC(=O)C[C@@H]1CC[C@H]2[C@H](COc3ccc(NC(=O)Nc4ccc(Cl)cc4)cc3C(=O)N2C)O1	25[16.7 µM]	1.2*	-2	-2	-5	11	-0.09	i	FGF22 TSA DP=0
SMILES	Env fusion inh	FGF22 binding-1	EWS-Fli inh	FN deposit inh	PGC1a acetyl inh	PAX8 inh HTS	FGF22 binding-2	SYPRO no-protein	others
COc1cc(C)c2c(c1C=O)Oc1c(c(C)c(O)c3c1C(O)OC3=O)OC2=O (stereo unspecified)	.	2.1*	4	.	-6	.	0.067	i
O=C(Nc1ccc2c(c1)[C@H]1C[C@@H](CC(=O)N3CCCCC3)O[C@H](CO)[C@H]1O2)NC1CCCC1	-15[16.7 µM]	0	-7	-4	5	-11	.	.
CCOC(=O)N1CCc2c(sc(NC(=O)C3COc4ccccc4O3)c2C(N)=O)C1 (stereo unspecified)	-6	29*	.	4	.	-12	-0.11	i
CCCN1C[C@H](C)[C@@H](OC)CN(C)C(=O)c2cc(NC(=O)c3cccc(F)c3)ccc2OC[C@H]1C	.	-1	9	-153	-6	.	.	.
O=C(O)c1cc2cccc(S(=O)(=O)N3CCCCC3)c2cc1O	-4	1.7*	10	1	-3	2	0.087	i
CNC[C@@H]1Oc2ccc(NS(=O)(=O)c3ccc(OC)cc3)cc2CC(=O)N([C@H](C)CO)C[C@H]1C	22[16.7 µM]	0	2	.	-2	6	.	.
O=C(C[C@H]1C=C[C@H](NC(=O)c2ccc(F)cc2)[C@@H](CO)O1)NCc1ccncn1	11[16.7 µM]	1	-15	1	-2	-14	.	.
C[C@@H]1CN([C@H](C)CO)C(=O)c2cc(Br)cnc2O[C@@H]1CN(C)Cc1ccc(F)cc1	-13	21*!	-1	-1	8	-8	0.098	i
O=c1ccc2cc(S(=O)(=O)Nc3ccc(Br)cc3)ccc2o1	44	1.4*	10	0	-4	16	-0.019	i
CC(C)N(C[C@H]1N[C@H](CO)[C@H]1c1ccccc1)S(=O)(=O)c1ccccc1	.	1.4*	0	-13	1	7	0.02[42 µM]	i
COc1ccc(/C=C/CN2CCN(Cc3cccc(OC)c3)C(CCO)C2)cc1 (stereo unspecified)	-8	0	-7	-6	13	-8	.	.
CCC1CCCCN1C(=O)CCNC(=O)Cn1cnc2ccccc2c1=O (stereo unspecified)	-2	1.4*	1	-1	-5	-5	-0.036	i
Cc1cc(NC(c2ccc(Cl)cc2)c2ccc3cccnc3c2O)no1 (stereo unspecified)	.	.	.	.	7	.	.	.

Screening results deposited in PubChem by Broad Institute.
